The values below come from ChEMBL document CHEMBL1255303, “In vitro and in vivo antifungal activities of T-2307, a novel arylamidine” (2008).

Holding throughout (format): functional, organism-based
Assay [1] relates to Candida albicans. Kind of assay: Antifungal activity against Candida albicans TIMM 1623 infected ICR mouse assessed as delay in mortality of mouse at 0.01 mg/kg after 6 days. Details: dose 0.01 mg/kg. A digest of the protocol: (§1)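 Male ICR mice, 4 weeks old and SPF, were made neutropenic with intraperitoneal cyclophosphamide. The schedule was 200 mg/kg on day −3 (day −4 for Cryptococcus) plus 100 mg/kg on day +1. Infection was by tail-vein injection of 0.2 ml suspension: C. albicans 3.0 × 10^4, C. neoformans 9.1 × 10^4, A. fumigatus conidia 8.4 × 10^4 CFU/mouse. Drugs were given subcutaneously once daily for 7 days from 2 h post-infection; controls received saline. Groups had 8–10 mice.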

Assay [2] relates to Cryptococcus neoformans. The assay can be described thus: Antifungal activity against Cryptococcus neoformans ATCC 90112 infected ICR mouse assessed as delay in mortality of mouse at 0.1 mg/kg after 9 days. On the set-up: dose 0.1 mg/kg. The method, boiled down: as §1
The test system of assay [3] is Candida albicans. Kind of assay: Antifungal activity against Candida albicans TIMM 1623 infected ICR mouse assessed as delay in mortality of mouse at 0.1 mg/kg after 6 days. On the set-up: dose 0.1 mg/kg. The method, boiled down:
as §1

For assay [4], the system named is Cryptococcus neoformans. The assay can be described thus: Antifungal activity against Cryptococcus neoformans ATCC 90112 infected ICR mouse assessed as delay in mortality of mouse at 0.3 mg/kg after 9 days. On the set-up: dose 0.3 mg/kg. A digest of the protocol: as §1

Active and inactive are the calls of the source. The rule behind the calls is not given here.

For the molecule `N=C(N)c1ccc(OCCCC2CCN(CCCOc3ccc(C(=N)N)cc3)CC2)cc1`, the outcome in assay [1] and in assay [2] was Active.
Take `C[C@@H]1[C@H](O)[C@@H](C)/C=C/C=C/C=C/C=C/C=C/C=C/C=C/[C@H](O[C@@H]2O[C@H](C)[C@@H](O)[C@H](N)[C@@H]2O)C[C@@H]2O[C@](O)(C[C@@H](O)C[C@@H](O)[C@H](O)CC[C@@H](O)C[C@@H](O)CC(=O)O[C@H]1C)C[C@H](O)[C@H]2C(=O)O` [AMPHOTERICIN B]: the result in assay [3] and in assay [4] was Active.
